Source: ChEMBL document CHEMBL3875206, “Design, synthesis and biological evaluation of 4'-aminochalcone-rivastigmine hybrids as multifunctional agents for the treatment of Alzheimer's disease” (Bioorg Med Chem, 2017)

How the values were obtained:
[1] = Antioxidant activity assessed as trolox equivalents of AAPH radical scavenging activity at 5 uM preincubated for 15 mins followed by AAPH addition measured every 60 sec for 90 mins by ORAC-FL assay; type: functional
Outline: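 Peroxyl radicals generated by AAPH (12 mM final) at 37 °C in phosphate buffer pH 7.4 with fluorescein (150 nM final). Sample and fluorescein were preincubated 15 min before AAPH addition. Fluorescence (ex 485/em 535 nm) was read every 60 s for 90 min.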

[2] = Inhibition of Cu2+-mediated aggregation of amyloid beta (1-42) (unknown origin) at 25 uM after 24 hrs by thioflavin T fluorescence-based fluorimetric method relative to control; type: functional
Outline: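 HFIP-pretreated Aβ1-42 (25 µM) was incubated with Cu2+ (25 µM), with or without compound (25 µM final), in 20 mM HEPES/150 mM NaCl pH 6.6 at 37 °C for 24 h. 5 µM ThT in 50 mM glycine-NaOH pH 8.5 was then added. Fluorescence was read at ex 446/em 490 nm. Percent inhibition was taken versus no-inhibitor control after background subtraction, in triplicate.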

[3] = target: T1, Amine oxidase [flavin-containing] B (Homo sapiens, UniProt P27338); assay: Inhibition of recombinant human MAO-B expressed in baculovirus infected High 5 insect cells using kynuramine as substrate incubated for 30 mins by spectrofluorometric method; type: cell-based
T1 sequence (P27338 whole entry): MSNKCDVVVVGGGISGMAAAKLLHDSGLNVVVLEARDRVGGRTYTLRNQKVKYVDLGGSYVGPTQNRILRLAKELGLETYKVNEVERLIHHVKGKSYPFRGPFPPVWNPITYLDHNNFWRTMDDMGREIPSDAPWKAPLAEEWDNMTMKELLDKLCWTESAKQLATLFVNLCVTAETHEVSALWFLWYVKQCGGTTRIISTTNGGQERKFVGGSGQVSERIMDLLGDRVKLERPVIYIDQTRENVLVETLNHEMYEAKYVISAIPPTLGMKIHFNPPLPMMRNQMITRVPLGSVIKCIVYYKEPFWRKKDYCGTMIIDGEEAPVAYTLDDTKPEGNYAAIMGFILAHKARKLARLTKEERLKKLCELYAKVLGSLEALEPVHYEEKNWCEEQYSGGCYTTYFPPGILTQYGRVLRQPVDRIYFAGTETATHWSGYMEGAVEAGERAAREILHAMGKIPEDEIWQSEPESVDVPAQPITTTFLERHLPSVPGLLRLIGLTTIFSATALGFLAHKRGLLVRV

Acetylcholinesterase = Acetylcholinesterase (Electrophorus electricus, UniProt O42275); assay: Inhibition of electric eel AChE using acetylthiocholine iodide as substrate incubated for 15 mins by Ellman's method
Outline: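 Ellman spectrophotometric assay: electric eel AChE 0.05 U/mL final, acetylthiocholine iodide 1 mmol/L, phosphate buffer pH 8.0, range of compound concentrations.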

Homo sapiens = species: Homo sapiens; assay: Selectivity index, ratio of IC50 for recombinant human MAO-A expressed in baculovirus infected High 5 insect cells to IC50 for recombinant human MAO-B expressed in baculovirus infected High 5 insect cells
Outline: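 Recombinant human MAO-A or MAO-B (7.5 µg/mL) with kynuramine substrate in 100 mM potassium phosphate pH 7.4 (KCl-isotonic), <4% DMSO, 30 min at 37 °C. Stopped with 2 N NaOH. Single-point inhibition at 10 µM. IC50 from six-concentration sigmoidal curves, triplicate. SI = IC50(MAO-A)/IC50(MAO-B).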

[4] = target: Amyloid-beta precursor protein (Homo sapiens) (UniProt P05067); assay: Inhibition of self-induced aggregation of amyloid beta (1-42) (unknown origin) at 25 uM after 24 hrs by thioflavin T fluorescence-based fluorimetric method relative to control
Outline: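 Aβ1-42 was pretreated in HFIP, dried and stocked in DMSO. Aβ1-42 (25 µM final) was incubated with compound (25 µM final) in 50 mM phosphate buffer pH 7.4 at 37 °C for 24 h. 5 µM ThT in 50 mM glycine-NaOH pH 8.5 was then added. Fluorescence was read at ex 446/em 490 nm. Inhibition = (1−IFi/IFc)×100 after background subtraction, in triplicate.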

[5] = Inhibition of rat serum BuChE at 50 uM using butyrylthiocholine iodide as substrate incubated for 15 mins by Ellman's method relative to control; conditions: 0.25 h
Outline: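 Ellman method with 25% rat serum as BuChE source, butyrylthiocholine iodide 1 mmol/L, phosphate buffer pH 7.4, absorbance at 405 nm. Compounds tested at 50 µM. […] Triplicate wells.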

[6] = target: T2, Amine oxidase [flavin-containing] A (Homo sapiens, UniProt P21397); assay: Inhibition of recombinant human MAO-A expressed in baculovirus infected High 5 insect cells at 10 uM using kynuramine as substrate incubated for 30 mins by spectrofluorometric method relative to control; conditions: 0.5 h
T2 sequence (P21397 whole entry): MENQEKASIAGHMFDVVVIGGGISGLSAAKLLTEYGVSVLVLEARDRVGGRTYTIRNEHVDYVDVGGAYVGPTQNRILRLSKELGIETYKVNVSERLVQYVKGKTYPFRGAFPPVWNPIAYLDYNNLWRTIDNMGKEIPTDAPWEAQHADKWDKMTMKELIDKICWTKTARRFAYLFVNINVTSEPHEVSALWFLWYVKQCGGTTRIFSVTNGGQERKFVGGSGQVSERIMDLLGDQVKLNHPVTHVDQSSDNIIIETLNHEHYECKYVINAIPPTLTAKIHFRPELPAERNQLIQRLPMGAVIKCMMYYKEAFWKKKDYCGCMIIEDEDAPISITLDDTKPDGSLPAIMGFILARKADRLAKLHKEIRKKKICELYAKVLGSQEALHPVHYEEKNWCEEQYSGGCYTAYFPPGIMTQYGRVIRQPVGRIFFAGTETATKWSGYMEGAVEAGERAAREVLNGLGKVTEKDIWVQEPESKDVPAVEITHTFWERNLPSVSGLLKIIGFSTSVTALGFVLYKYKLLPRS
Outline: (§1)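 Recombinant human MAO-A or MAO-B (7.5 µg/mL) with kynuramine substrate in 100 mM potassium phosphate pH 7.4 (KCl-isotonic), <4% DMSO, 30 min at 37 °C. Stopped with 2 N NaOH. 4-Hydroxyquinoline was measured fluorometrically (ex 310/em 400 nm) against a calibration curve. Single-point inhibition at 10 µM. IC50 from six-concentration sigmoidal curves, triplicate. SI = IC50(MAO-A)/IC50(MAO-B).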

[7] = target: T1, Amine oxidase [flavin-containing] B; assay: Inhibition of recombinant human MAO-B expressed in baculovirus infected High 5 insect cells 10 uM using kynuramine as substrate incubated for 30 mins by spectrofluorometric method relative to control; conditions: 0.5 h; outline: as §1

Chain of Acetylcholinesterase (O42275 whole entry): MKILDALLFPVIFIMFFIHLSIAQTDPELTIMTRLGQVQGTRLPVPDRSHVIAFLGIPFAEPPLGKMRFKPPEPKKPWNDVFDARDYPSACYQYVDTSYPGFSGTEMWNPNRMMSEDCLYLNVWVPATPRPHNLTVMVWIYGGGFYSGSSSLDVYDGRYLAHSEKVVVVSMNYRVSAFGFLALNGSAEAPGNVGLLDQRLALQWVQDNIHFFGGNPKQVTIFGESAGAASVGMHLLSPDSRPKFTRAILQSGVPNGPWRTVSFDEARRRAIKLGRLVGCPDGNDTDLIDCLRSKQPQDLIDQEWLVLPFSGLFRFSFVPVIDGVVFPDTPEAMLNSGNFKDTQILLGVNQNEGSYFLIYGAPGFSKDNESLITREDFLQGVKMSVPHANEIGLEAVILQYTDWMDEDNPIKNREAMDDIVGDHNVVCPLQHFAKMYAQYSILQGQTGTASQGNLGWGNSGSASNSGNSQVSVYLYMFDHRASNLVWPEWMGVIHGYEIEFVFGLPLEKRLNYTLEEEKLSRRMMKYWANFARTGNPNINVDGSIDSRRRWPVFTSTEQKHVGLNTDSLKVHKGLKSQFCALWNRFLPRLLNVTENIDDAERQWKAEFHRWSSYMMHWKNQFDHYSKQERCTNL
Chain of Amyloid-beta precursor protein (Homo sapiens) (P05067 whole entry): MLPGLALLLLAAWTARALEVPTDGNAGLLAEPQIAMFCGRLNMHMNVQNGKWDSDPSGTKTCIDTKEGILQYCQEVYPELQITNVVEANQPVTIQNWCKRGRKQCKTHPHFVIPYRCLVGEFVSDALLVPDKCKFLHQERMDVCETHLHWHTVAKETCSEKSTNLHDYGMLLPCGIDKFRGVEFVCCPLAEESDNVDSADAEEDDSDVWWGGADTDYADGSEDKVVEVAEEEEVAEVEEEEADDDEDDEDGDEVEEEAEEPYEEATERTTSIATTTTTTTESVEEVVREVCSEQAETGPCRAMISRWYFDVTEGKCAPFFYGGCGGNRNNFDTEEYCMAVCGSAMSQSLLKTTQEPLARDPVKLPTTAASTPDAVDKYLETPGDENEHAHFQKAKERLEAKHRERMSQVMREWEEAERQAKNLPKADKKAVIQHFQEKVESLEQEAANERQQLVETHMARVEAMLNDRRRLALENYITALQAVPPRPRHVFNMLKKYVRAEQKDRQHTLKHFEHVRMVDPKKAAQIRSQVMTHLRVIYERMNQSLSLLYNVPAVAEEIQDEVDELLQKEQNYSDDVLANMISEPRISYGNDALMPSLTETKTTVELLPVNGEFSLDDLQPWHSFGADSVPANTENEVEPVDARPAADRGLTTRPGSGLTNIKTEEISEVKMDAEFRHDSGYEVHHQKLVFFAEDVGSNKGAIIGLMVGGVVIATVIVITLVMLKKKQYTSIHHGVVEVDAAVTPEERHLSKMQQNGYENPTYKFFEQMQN

Compound	Activity [1] [µMequiv/µM]	inhibition [2] [%]	IC50 [3] [µM]	IC50 (Acetylcholinesterase) [µM]	Ratio IC50 (Homo sapiens)	inhibition [4] [%]	inhibition (INH) [5] [%]	inhibition at 10 µM [6] [%]	inhibition at 10 µM [7] [%]
CCN(C)C(=O)Oc1ccc(C(=O)/C=C/c2ccc(N(C)C)cc2)c(O)c1	3.14	88	2.1	14.3	> 4.76	98	< 10	25.9	–
O=C(/C=C/c1ccc(N2CCCCC2)cc1)c1ccc(OC(=O)N2CCCC2)cc1O	1.2	59.8	0.78	10.6	–	57.2	< 10	19.6	–
CCN1CCN(C(=O)Oc2ccc(C(=O)/C=C/c3ccc(N(C)C)cc3)c(O)c2)CC1	2.54	89.2	–	8.62	–	83.2	< 10	42.5	30
O=C(/C=C/c1ccc(N2CCOCC2)cc1)c1ccc(OC(=O)N2CCCC2)cc1O	0.51	48.9	0.71	63.5	> 14.1	44.4	< 10	15.2	–
O=C(/C=C/c1ccc(N2CCCC2)cc1)c1ccc(OC(=O)N2CCCC2)cc1O	0.35	48.9	0.71	14.1	–	44.4	< 10	15.2	–
CCN(CC)C(=O)Oc1ccc(C(=O)/C=C/c2ccc(N(C)C)cc2)c(O)c1	2.2	49	3.5	17.2	–	76.7	< 10	24.4	–
CN1CCN(C(=O)Oc2ccc(C(=O)/C=C/c3ccc(N(C)C)cc3)c(O)c2)CC1	2.08	75.5	–	11.9	–	87.9	< 10	49.5	25.1
CN(C)c1ccc(/C=C/C(=O)c2ccc(OC(=O)N3CCCCC3)cc2OC(=O)N2CCCCC2)cc1	2.41	23.8	–	32.4	–	38	< 10	17	30.1
CN(C)c1ccc(/C=C/C(=O)c2ccc(OC(=O)N3CCN(Cc4ccccc4)CC3)cc2O)cc1	3.51	94.2	–	21.4	–	89.4	< 10	42.1	41.6
CN(C)C(=O)Oc1ccc(C(=O)/C=C/c2ccc(N(C)C)cc2)c(OC(=O)N(C)C)c1	2.16	56.2	–	> 100	–	34.7	< 10	34.6	5.1
COc1cc(/C=C/C(=O)CC(=O)/C=C/c2ccc(O)c(OC)c2)ccc1O	–	67.2	–	–	–	–	–	–	–
CN(C)c1ccc(/C=C/C(=O)c2ccc(OC(=O)N3CCOCC3)cc2O)cc1	2.04	79.7	–	8.01	–	83.6	< 10	34.6	42.3
CN(C)c1ccc(/C=C/C(=O)c2ccc(OC(=O)N3CCOCC3)cc2OC(=O)N2CCOCC2)cc1	1.85	41.4	–	58	–	33.3	< 10	15	40.2
CN(C)c1ccc(/C=C/C(=O)c2ccc(OC(=O)N3CCCCC3)cc2O)cc1	2.51	73.9	–	6.9	–	70.2	< 10	27.8	31.1
CN(C)c1ccc(/C=C/C(=O)c2ccc(OC(=O)N3CCCC3)cc2OC(=O)N2CCCC2)cc1	2.45	26.3	–	30	–	48	< 10	25.2	34.6
CCN(CC)c1ccc(/C=C/C(=O)c2ccc(OC(=O)N3CCCC3)cc2O)cc1	1.02	67.1	6.7	11.7	–	67.8	< 10	21	–
